Source: PubChem BioAssay
PP5 inh: PP5 (human) phosphatase inhibition; P53041; purified PP5c, OMFP substrate fluorescence; inhibition, % at 6.7 µM; 320,000 tested, 0.18% active; AID 1987;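 active = inhibition above the campaign's mean inhibition across all tested compounds plus 3 SD, cut at about 9.5% in these data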
LMPTP inh: blocks human LMPTP phosphatase; recombinant LMPTP-A, OMFP fluorogenic substrate, fluorescence intensity; inhibition, % at 20 µM; 360,000 tested, 0.22% active; AID 651560;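 active = compounds that cut the enzyme signal by at least half of the control window in the single-dose screen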
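Test system – LMPTP-A phosphatase enzyme · Quantity – 0.625 nM LMPTP-A final · Reagent – OMFP substrate, 400 µM final · Dosing – one test concentration per compound, 20 µM, with 3% DMSO overall · Timing – 50 min enzyme reaction at room temperature, protected from light · Detection – fluorescence intensity · Controls – substrate-only low control, DMSO enzyme-plus-substrate high control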
Scp-1 inhibitor: Scp-1 (human) phosphatase inhibition | Recombinant Scp1, phosphopeptide, malachite green phosphate absorbance | inhibition, % at 20 µM | 340,000 tested, 0.88% active;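 active = inhibition above about 50% at 20 µM, limit read from the data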
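System: SCP-1 catalytic domain; Reagent: Phospho 17-mer peptide substrate; Doses: one concentration, 20 µM, with 1.0% DMSO; Incubation: 45 min room-temperature reaction, 5 min colour, 30 min stabiliser; Signal: Phosphate-binding colour reagent, absorbance read at 630 nm.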
STEP block: inhibitors of human striatal-enriched phosphatase STEP. recombinant STEP, OMFP fluorogenic substrate, fluorescence. inhibition, % at 20 µM. 360,000 tested, 0.25% active. P54829;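 active = inhibition at 20 µM, scaled per plate between control wells, above about 37%, limit read from the data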
Target sequence (P54829 whole entry, looked up): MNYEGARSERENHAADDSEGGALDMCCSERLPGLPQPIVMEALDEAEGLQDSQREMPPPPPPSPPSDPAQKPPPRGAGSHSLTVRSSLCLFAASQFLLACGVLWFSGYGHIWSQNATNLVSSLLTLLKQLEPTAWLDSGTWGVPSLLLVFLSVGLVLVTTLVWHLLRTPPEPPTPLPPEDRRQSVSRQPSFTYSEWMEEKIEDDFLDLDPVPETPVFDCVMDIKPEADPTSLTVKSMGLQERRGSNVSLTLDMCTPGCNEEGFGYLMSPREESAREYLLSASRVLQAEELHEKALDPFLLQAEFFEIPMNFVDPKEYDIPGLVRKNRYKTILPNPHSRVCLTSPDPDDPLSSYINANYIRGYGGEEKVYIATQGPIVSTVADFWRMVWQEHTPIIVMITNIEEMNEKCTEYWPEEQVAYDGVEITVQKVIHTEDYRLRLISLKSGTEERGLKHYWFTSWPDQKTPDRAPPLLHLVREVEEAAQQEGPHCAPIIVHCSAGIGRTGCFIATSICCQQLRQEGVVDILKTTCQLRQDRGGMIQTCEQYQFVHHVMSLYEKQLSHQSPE
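System: STEP phosphatase, cell-free reaction; Buffer or medium: Bis-Tris pH 6.0 buffer with DTT, detergent; Incubation: 20 min at room temperature, dark; Measured by: fluorescence, 480/540 nm.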
PP1 inh: counter-screen for PP5 inhibitors: inhibitors of human PP1-alpha | P62136 | purified PP1alpha, OMFP fluorescence | inhibition, % at 6.7 µM | 320,000 tested, 0.9% active | AID 2235;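 active = inhibition above the mean inhibition of all tested compounds plus 3 SD, computed separately for each screening campaign, cut at about 15% in these data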
STEP inh conf: STEP (human) phosphatase inhibition, single concentration confirmation. shares compounds with STEP block. recombinant STEP, OMFP fluorogenic substrate, fluorescence. inhibition, % at 20 µM. 520 tested, 32% active. AID 623866; call rule not given here
A number is an active result. The list is not random: actives were taken first. Their share in the collection is about 1.9%.

What do the screens show for `Cc1cc(C)c2nc(-c3ccccn3)cc(C(=O)Nc3ccc(S(=O)(=O)Nc4onc(C)c4C)cc3)c2c1`?
PP5 inh: inactive; LMPTP inh: inactive; Scp-1 inhibitor: inactive; STEP block: 41; PP1 inh: inactive; STEP inh conf: 72

How did NC(N)=NCCCS(=O)(=O)Nc1ccc(Nc2c3ccccc3nc3cc([N+](=O)[O-])ccc23)cc1 do in these assays?
LMPTP inh: 63; Scp-1 inhibitor: inactive; STEP block: 48; STEP inh conf: inactive

How did O=C(Nc1cccc(Cl)c1)Nc1ccc2c(c1)C(=O)OC2 do in these assays?
PP5 inh: inactive; LMPTP inh: inactive; Scp-1 inhibitor: inactive; STEP block: 112; PP1 inh: inactive; STEP inh conf: inactive

How did Cc1cccc(C(=O)NCC(=O)N(C)Cc2nc3ccccc3c(=O)[nH]2)c1 do in these assays?
LMPTP inh: inactive; Scp-1 inhibitor: inactive; STEP block: 97; STEP inh conf: inactive

Results for O=C(N/N=C/c1ccccc1[N+](=O)[O-])c1ccc(CN2CCOCC2)cc1 ?
PP5 inh: inactive; LMPTP inh: inactive; Scp-1 inhibitor: inactive; STEP block: inactive; PP1 inh: inactive

Results for O=C(CC(=O)c1cccc([N+](=O)[O-])c1)Nc1ccccc1Cl ?
PP5 inh: inactive; LMPTP inh: inactive; Scp-1 inhibitor: inactive; STEP block: 120; PP1 inh: inactive; STEP inh conf: inactive

How did Cc1ccc(NC(=S)N(CCN(C)C)Cc2cccs2)c(C)c1 do in these assays?
PP5 inh: inactive; LMPTP inh: inactive; Scp-1 inhibitor: inactive; STEP block: 72; PP1 inh: inactive; STEP inh conf: 42

What do the screens show for `CCCN(CC(=O)Nc1ccccc1OC)C(=O)Cc1ccc2c(c1)CCC2`?
PP5 inh: inactive; LMPTP inh: inactive; Scp-1 inhibitor: inactive; STEP block: 71; PP1 inh: inactive; STEP inh conf: 46

Results for CCOC(=O)N1CCN(S(=O)(=O)c2ccc(C(=O)Nc3nnc(C4CC4)o3)cc2)CC1 ?
PP5 inh: inactive; LMPTP inh: inactive; Scp-1 inhibitor: inactive; STEP block: inactive; PP1 inh: inactive

How did CON(C)S(=O)(=O)c1cccc(C(=O)Nc2ccc(S(=O)(=O)NC3=NCCCCC3)cc2)c1 do in these assays?
LMPTP inh: inactive; Scp-1 inhibitor: inactive; STEP block: inactive

How did CN(CC1CCCO1)S(=O)(=O)c1ccc(C(=O)Nc2ccccc2F)cc1 (stereo not drawn) do in these assays?
PP5 inh: inactive; LMPTP inh: inactive; Scp-1 inhibitor: inactive; STEP block: inactive; PP1 inh: inactive

Results for C/C(=N\NC(=O)c1ccc(OC2OCCOC2Oc2ccc(C(=O)N/N=C(\C)c3ccncc3)cc2)cc1)c1ccncc1 (stereo not drawn) ?
PP5 inh: inactive; LMPTP inh: 66; Scp-1 inhibitor: inactive; STEP block: 45; PP1 inh: inactive; STEP inh conf: inactive

How did COc1ccccc1OCC(=O)Nc1cc(NC(=O)COc2ccccc2OC)cc(C(=O)O)c1 do in these assays?
PP5 inh: inactive; LMPTP inh: inactive; Scp-1 inhibitor: inactive; STEP block: inactive; PP1 inh: inactive

How did COc1ccc(NC(=O)C2CCCNC2=O)cc1 (stereo not drawn) do in these assays?
LMPTP inh: inactive; Scp-1 inhibitor: inactive; STEP block: inactive

How did COc1cccc(C2c3cc4c(cc3OC(N3CCCC3)C2C)OCO4)c1O (stereo not drawn) do in these assays?
LMPTP inh: inactive; Scp-1 inhibitor: inactive; STEP block: inactive

Results for COc1ccccc1NS(=O)(=O)c1cc(NC(=S)NCCN2CCOCC2)ccc1N1CCOCC1 ?
PP5 inh: inactive; LMPTP inh: inactive; Scp-1 inhibitor: inactive; STEP block: 91; PP1 inh: inactive; STEP inh conf: 69

What do the screens show for `NC(=NCc1ccc2c(c1)OCO2)NC(=O)c1ccccc1`?
LMPTP inh: inactive; Scp-1 inhibitor: inactive; STEP block: 70; STEP inh conf: 35

What do the screens show for `O=C(CCC(=O)Nc1ccccc1)N/N=C/C=C/c1ccccc1`?
PP5 inh: inactive; LMPTP inh: inactive; Scp-1 inhibitor: inactive; STEP block: inactive; PP1 inh: inactive

What do the screens show for `COC(=O)CSc1nc2ccc(NC(=O)CSc3nnnn3Cc3ccccc3)cc2s1`?
PP5 inh: inactive; LMPTP inh: inactive; Scp-1 inhibitor: inactive; STEP block: inactive; PP1 inh: inactive

Results for O=C(CSc1ccc(-c2nc3ccccc3[nH]2)cn1)Nc1ccc(S(=O)(=O)NC2CC2)cc1 ?
PP5 inh: inactive; LMPTP inh: inactive; Scp-1 inhibitor: inactive; STEP block: inactive; PP1 inh: inactive

What do the screens show for `Cc1cccn2c(=O)c(C=O)c(N3CCN(c4ccccc4)CC3)nc12`?
PP5 inh: inactive; LMPTP inh: inactive; Scp-1 inhibitor: inactive; STEP block: inactive; PP1 inh: inactive

What do the screens show for `COc1ccccc1NS(=O)(=O)c1cc(NC(=O)c2sccc2C)ccc1N1CCCC1`?
PP5 inh: inactive; LMPTP inh: inactive; Scp-1 inhibitor: inactive; STEP block: 98; PP1 inh: inactive; STEP inh conf: 93

Results for O=[N+]([O-])c1ccc(Sc2cc[n+]([O-])c3ccccc23)c([N+](=O)[O-])c1 ?
PP5 inh: inactive; LMPTP inh: inactive; Scp-1 inhibitor: inactive; STEP block: inactive; PP1 inh: inactive

Results for COc1ccc(C2C(C(=O)c3ccc(C)o3)=C(O)C(=O)N2Cc2ccco2)cc1OC (stereo not drawn) ?
PP5 inh: inactive; LMPTP inh: inactive; Scp-1 inhibitor: inactive; STEP block: inactive; PP1 inh: inactive

Results for O=C(O)c1ccccc1NC(=O)C(c1ccccc1)c1ccccc1 ?
PP5 inh: inactive; LMPTP inh: inactive; Scp-1 inhibitor: inactive; STEP block: inactive; PP1 inh: inactive

Results for CCCC(=O)Nc1cc(-c2nn(C)c(=O)c3ccccc23)ccc1N1CCOCC1 ?
PP5 inh: inactive; LMPTP inh: inactive; Scp-1 inhibitor: inactive; STEP block: 42; PP1 inh: inactive; STEP inh conf: inactive

Results for CCOC(=O)N1CCN(S(=O)(=O)c2ccc(C(=O)NNc3nc4c(C)cccc4s3)cc2)CC1 ?
PP5 inh: inactive; LMPTP inh: inactive; Scp-1 inhibitor: inactive; STEP block: inactive; PP1 inh: inactive

How did CCn1c(SCC(=O)N/N=C/C=C\c2ccccc2[N+](=O)[O-])nc2ccccc21 do in these assays?
PP5 inh: inactive; LMPTP inh: inactive; Scp-1 inhibitor: inactive; STEP block: 52; PP1 inh: inactive; STEP inh conf: inactive

What do the screens show for `COc1ccc(-c2nc3cnccn3c2NCc2ccccc2)cc1SC1CCCCC1`?
PP5 inh: inactive; LMPTP inh: inactive; Scp-1 inhibitor: inactive; STEP block: inactive; PP1 inh: inactive

Results for CCOC(=O)c1cccc(-n2cccc2/C=C2\NC(=O)N(CC(=O)O)C2=O)c1 ?
LMPTP inh: inactive; Scp-1 inhibitor: inactive; STEP block: inactive

How did COc1cc(C(=S)N2CCCCC2)ccc1O do in these assays?
PP5 inh: inactive; LMPTP inh: inactive; Scp-1 inhibitor: inactive; STEP block: 98; PP1 inh: inactive; STEP inh conf: 75

What do the screens show for `Cc1ccc(C(=O)Nc2ccc(C(=O)N/N=C/c3cccnc3)cc2)cc1`?
PP5 inh: inactive; LMPTP inh: inactive; Scp-1 inhibitor: inactive; STEP block: 75; PP1 inh: inactive; STEP inh conf: inactive
